A selection: hits, their analogues and other compounds. The true share with any hit is near 2.8%.
UBC13 inh = human UBC13 polyubiquitination inhibition; P61088; UBC13 polyubiquitin chain formation, TR-FRET; inhibition, % at 20 µM; 330,000 tested, 0.47% active; AID 485273; in the data active = inhibition above about 45%, passing the limit was not always enough
Target sequence (P61088 whole entry, looked up): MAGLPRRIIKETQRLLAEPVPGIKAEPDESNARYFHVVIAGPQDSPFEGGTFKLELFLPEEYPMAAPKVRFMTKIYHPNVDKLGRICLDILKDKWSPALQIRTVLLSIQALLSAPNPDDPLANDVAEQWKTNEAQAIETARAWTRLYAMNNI
pCIP destab = lowers stability of the mouse p/CIP coactivator protein; Q05BA5; F442A p/CIP-EGFP cells, EGFP fluorescence, 16 h; decrease of EGFP signal, % at 10 µM; 290,000 tested, 0.01% active; AID 1984;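 active = EGFP signal decrease of at least 30% at 10 µM or well 3 SD below plate mean, unless failing retest; inactive = the rest, including hits failing retest or dose response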
PP1 inh = PP1-alpha (human) inhibition in PP5 counter-screen; P62136; purified PP1alpha, OMFP fluorescence; inhibition, % at 6.7 µM; 320,000 tested, 0.9% active; AID 2235;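 active = inhibition above the mean inhibition of all tested compounds plus 3 SD, computed separately for each screening campaign, cut at about 15% in these data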
Target sequence (P62136 whole entry, looked up): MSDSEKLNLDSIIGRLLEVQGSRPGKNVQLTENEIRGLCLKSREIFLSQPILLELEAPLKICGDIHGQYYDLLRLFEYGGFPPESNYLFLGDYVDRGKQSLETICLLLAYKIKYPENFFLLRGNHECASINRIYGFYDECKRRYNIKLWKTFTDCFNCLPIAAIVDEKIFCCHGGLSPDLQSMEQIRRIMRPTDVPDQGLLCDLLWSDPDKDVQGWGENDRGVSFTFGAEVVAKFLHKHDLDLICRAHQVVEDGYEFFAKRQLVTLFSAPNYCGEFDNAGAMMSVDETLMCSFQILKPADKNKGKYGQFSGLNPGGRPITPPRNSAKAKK
T cruzi repl = blocks replication of Trypanosoma cruzi. T. cruzi beta-gal in NIH3T3, luminescence, 90 h. inhibition, % (no concentration beside the values). 300,000 tested, 1.4% active;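 active = mean inhibition across valid replicates above about 55%, limit read from the data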;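 note: signal also drops with host cell toxicity which is not excluded here; 0% = plate median of DMSO wells and 100% = zero luminescence signal; higher percent means less beta-gal luminescence so fewer parasites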
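System: Mouse NIH/3T3 fibroblasts infected with β-gal-expressing T. cruzi Tulahuen C4 | Quantity: NIH/3T3 cells, 5,000 per well | Reagent: 5000 reporter trypomastigotes per well | Dosing: Compound pinned at 50 nL/well, DMSO | Schedule: 3 h host attachment, then at least 90 h co-culture | Detection: GalScreen luminescence, 60 min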
AI-2 QS modul = modulates the Vibrio harveyi AI-2 quorum sensing system; Vibrio harveyi JMH597 AI-2 luminescence/OD600 ratio, 9 h; active compounds read low; strain lacks LuxN and CqsS sensors; 0 = neutral-control median; AID 2094; activity change, % at 7.5 µM; 300,000 tested, 0.4% active; in the data active = activity change below about -75%, passing the limit was not always enough;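 note: luminescence divided by OD600 gain over 9 h not by final OD600 alone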
* hit, by the source's call; . = no result shown.

SMILES | UBC13 inh | pCIP destab | PP1 inh | T cruzi repl | AI-2 QS modul
COc1ccc(-c2oc3c4c(cc(OC)c3c(=O)c2CC=C(C)C)OC(C)(C)C=C4)c(OC)c1 | -10.1 | . | 9.7 | 65.3* | 43.0
O=C(Nc1c2c(nc3ccccc13)CCCC2)c1cccc([N+](=O)[O-])c1 | 5.9 | -4.9 | 0.7 | 5.8 | 12.7
Cc1ccc(C)c(N(CC(=O)N/N=C/c2ccc(-c3ccc([N+](=O)[O-])cc3)o2)S(=O)(=O)c2ccccc2)c1 | -25.8 | -19.7 | 2.9 | 72.4* | 30.0
CCOC(=O)c1cnc(-n2nc(C)cc2C)nc1NCCO | -7.1 | 0.3 | -0.5 | -14.6 | 7.1
O=C(N=C1N=C2C=CC(Br)=CN2Cc2ccccc21)c1ccc([N+](=O)[O-])cc1[N+](=O)[O-] | -9.6 | -10.4 | 3.5 | 56.6* | 10.2
O=c1[nH]c(C2CCN(S(=O)(=O)c3cccc(C(F)(F)F)c3)CC2)nc2c1nnn2Cc1cccc(F)c1 | 5.3 | -17.6 | 14.1 | 21.2 | 17.1
O=C(N/N=C/c1ccccc1O)C(=O)Nc1ccccn1 | 6.6 | -0.6 | 0.1 | -3.3 | -17.5
CCN(CC)P(=O)(Nc1cccc(C(F)(F)F)c1)c1ccc(N(C)C)cc1NC(=O)c1ccco1 (stereo unspecified) | 0.8 | 7.1 | 7.2 | 55.0* | 11.3
CCCc1[nH]n(-c2ccc([N+](=O)[O-])cc2)c(=O)c1C=NCCCn1ccnc1 | -2.6 | 6.7 | -1.0 | 5.8 | 4.4
CCSc1nnc(SCC(=O)c2c(N)n(C)c(=O)n(C)c2=O)s1 | -3.3 | . | . | . | .
COc1ccc(-n2ncc3c(N4CCN(c5cc(C)ccc5C)CC4)ncnc32)cc1 | 7.7 | -1.2 | 17.1* | 23.6 | 12.4
CC(=O)N1N=C(c2cccc([N+](=O)[O-])c2)OC1c1ccc(Br)cc1 (stereo unspecified) | 5.5 | 3.8 | 0.5 | -3.6 | 1.8
CC(COc1ccccc1)N1CCC(CO)(Cc2ccccc2)CC1 (stereo unspecified) | 6.2 | -4.5 | -1.8 | 45.7 | 7.8
CC(=O)c1ccccc1NC(=O)COC(=O)/C(=C/c1ccccc1)n1nnnc1C | -7.3 | 8.5 | -3.9 | -9.8 | 24.1
CC(C)CN(C(=O)CCNC(=O)c1ccc([N+](=O)[O-])cc1)C1CCS(=O)(=O)C1 (stereo unspecified) | 12.7 | . | . | . | .
O=C(CSc1cccc2cccnc12)N1CCCC1 | -2.4 | -6.1 | -4.5 | 60.8* | 5.6
O=C(C#Cc1ccccc1)Nc1ccccc1F | 2.3 | -1.2 | -2.2 | -5.5 | -86.9*
CCOC(=O)c1c(NC(C)=O)sc2c(OCCN(CC)CC)c(Br)ccc12 | 30.2 | -17.4 | -2.2 | 58.0* | 6.3
Cc1ccc(C(=O)/C=C\C(=O)c2ccc(C)cc2)cc1 | . | -9.2 | -0.1 | 70.8* | -22.2
CCCN(Cc1nnc(-c2cccs2)o1)C(=O)CN1C(=O)NC2(CCCCC2)C1=O | -2.4 | . | . | . | .
Cc1ccc(N2CC(=O)N(c3ccc(C)cc3)CC2=O)cc1 | 6.2 | -8.3 | 1.5 | -8.0 | 19.2
C#CCOCCOCCOCCNc1nc(N2CCN(C(=O)C(Cc3cc4ccccc4[nH]3)n3cc(C(N)C(C)CC)nn3)CC2)nc(N2CCN(C(=O)C(Cc3cc4ccccc4[nH]3)n3cc(C(N)C(C)CC)nn3)CC2)n1 (stereo unspecified) | 93.7* | -7.8 | 27.2* | 10.2 | 21.1
CCC(=O)NC(c1ccc(C)cc1)c1ccc2cccnc2c1O (stereo unspecified) | -21.3 | -2.0 | 1.0 | 57.1* | -12.6
Cc1nn(-c2ccccc2)c2nc(-c3cccs3)cc(C(=O)NN)c12 | 18.6 | -13.9 | 1.4 | -5.7 | 9.9
Cc1ccc(-c2nc3c(c(=O)[nH]c(=O)n3CC(C)C)n2CC(C)C)cc1[N+](=O)[O-] | 6.4 | -4.4 | 1.7 | 58.1* | 12.9
SMILES | UBC13 inh | pCIP destab | PP1 inh | T cruzi repl | AI-2 QS modul
O=c1[nH]cc(F)c(=O)[nH]1 | . | -11.2 | -0.8 | 30.0 | -87.6*
Cc1cc(-c2ccccc2)n(-c2cc(N/N=C/c3ccccc3O)ncn2)n1 | . | -7.4 | 15.5* | . | .
O=C(NC(=S)NNC(=O)[C@H]1C[C@@H]1c1ccccc1)c1ccc(F)cc1 | -26.2 | -11.0 | -5.6 | 4.0 | -2.6
COc1cc(C2CC(c3cccs3)=NN2C(=O)CCl)ccc1OC(F)F (stereo unspecified) | 5.0 | -7.2 | -2.0 | 61.0* | 10.9
CCN(CC)CCCNC(=O)c1ccc(OCC(=O)Nc2ccccc2C(F)(F)F)c(OC)c1 | 4.6 | 13.5 | -1.2 | 54.8* | 11.6
COc1cccc(C(=O)Nc2ccc(NC(=O)Cc3ccccc3)cc2)c1 | 8.6 | -4.4 | 17.2* | 1.5 | 12.5
COc1ccc(-n2c(SCc3ccc([N+](=O)[O-])cc3)nnc2-c2ccc(C)cc2)cc1 | -10.3 | -16.5 | 9.8 | 69.7* | 28.3
